Converted amounts (≈) assume the structure as drawn.
Legend:
[1] = tested on: Plasmodium falciparum; assay: Antimalarial activity against Plasmodium falciparum 3D7 after 72 hrs by MSF assay; assay type: functional, organism-based; conditions: 3D7, 72 h
[2] = tested on: Plasmodium falciparum; assay: Antimalarial activity against Plasmodium falciparum K1 after 72 hrs by MSF assay; assay type: functional, organism-based; conditions: K1, 72 h
[3] = target: T1, ATP-sensitive inward rectifier potassium channel 11 (Homo sapiens, UniProt Q14654); assay: Inhibition of Kir6.2 by patch clamp assay
T1 sequence (Q14654 whole entry): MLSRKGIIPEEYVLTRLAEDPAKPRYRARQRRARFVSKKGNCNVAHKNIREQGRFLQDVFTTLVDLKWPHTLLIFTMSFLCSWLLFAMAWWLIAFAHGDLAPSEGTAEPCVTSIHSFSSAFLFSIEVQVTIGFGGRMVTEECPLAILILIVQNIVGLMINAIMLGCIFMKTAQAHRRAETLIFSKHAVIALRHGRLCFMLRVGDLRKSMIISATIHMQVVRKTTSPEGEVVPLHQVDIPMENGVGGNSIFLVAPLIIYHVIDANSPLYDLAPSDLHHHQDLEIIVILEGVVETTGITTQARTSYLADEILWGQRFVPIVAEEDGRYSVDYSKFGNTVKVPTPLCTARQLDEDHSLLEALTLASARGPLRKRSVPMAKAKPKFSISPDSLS

[4] = Permeability of the compound at 10 uM at pH 7.4 by PAMPA; assay type: ADME; conditions: pH 7.4, 10 µM
How it was run: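 PAMPA: diluted compound in system solution buffer at pH 7.4 was placed in the donor well over a GIT-lipid-painted membrane, with acceptor solution buffer in the acceptor well. The sandwich was stirred for 30 min with the aqueous boundary layer set to 40 μm. Triplicate.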

[5] = Solubility of the compound in PBS at 10 mM after 18 hrs by UV spectroscopic analysis; assay type: physicochemical
[6] = Intrinsic clearance in […] mouse liver microsomes at 2 mM; assay type: ADME, Microsome; conditions: read-out: CLH
[7] = tested on: Mus musculus; assay: Cmax in CD1 mouse at 20 mg/kg, po; assay type: ADME, organism-based; set-up: dose 20 mg/kg, route oral; conditions: in vivo
How it was run: (§1)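 Female CD-1 mice, 8 weeks old, were given a single oral gavage dose as a suspension in 0.5% methylcellulose in sterile water. Blood was taken from three mice per time point (5 min–24 hr) into K3EDTA and processed to plasma. After acetonitrile protein precipitation, samples were analysed by LC-MS/MS with a warfarin internal standard. Noncompartmental analysis used linear-up/log-down trapezoidal AUC and at least three non-zero concentrations after Tmax.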

[8] = tested on: Mus musculus; assay: Cmax in CD1 mouse at 200 mg/kg, po; assay type: ADME, organism-based; set-up: dose 200 mg/kg, route oral; conditions: in vivo; how it was run: as §1
[9] = tested on: Mus musculus; assay: Tmax in CD1 mouse at 20 mg/kg, po; assay type: ADME, organism-based; set-up: dose 20 mg/kg, route oral; conditions: in vivo; how it was run: as §1
[10] = tested on: Mus musculus; assay: Tmax in CD1 mouse at 200 mg/kg, po; assay type: ADME, organism-based; set-up: dose 200 mg/kg, route oral; conditions: in vivo; how it was run: as §1
[11] = tested on: Mus musculus; assay: AUC (0 to infinity) in CD1 mouse at 200 mg/kg, po; assay type: ADME, organism-based, Plasma; set-up: time infinity, dose 200 mg/kg, route oral; conditions: in vivo; how it was run: as §1
[12] = Apparent volume of distribution during terminal phase in CD1 mouse at 200 mg/kg, po; assay type: ADME, organism-based; set-up: dose 200 mg/kg, route oral; conditions: in vivo, read-out: Vz/F; how it was run: as §1
[13] = tested on: HEK293; assay: Cytotoxicity against human HEK293 cells at 25 uM after 72 hrs by celltiter-glo assay; assay type: cell-based; conditions: hek293, 72 h
[14] = tested on: HepG2; assay: Cytotoxicity against human HepG2 cells at 25 uM after 72 hrs by celltiter-glo assay; assay type: cell-based; conditions: hepg2, 72 h
[15] = tested on: Raji; assay: Cytotoxicity against human Raji cells at 25 uM after 72 hrs by celltiter-glo assay; assay type: cell-based
[16] = tested on: BJ; assay: Cytotoxicity against human BJ cells at 25 uM after 72 hrs by celltiter-glo assay; assay type: cell-based
[17] = target: Voltage-gated inwardly rectifying potassium channel KCNH2 (Homo sapiens, UniProt Q12809); assay: Inhibition of human ERG by patch clamp assay
[18] = tested on: Plasmodium berghei; assay: Antimalarial activity against Plasmodium berghei NK-65 infected in ICR mouse assessed as parasitemia level at 200 mg/kg, po administered day 3, 4 and 5 post infection measured up to day 30 by Geimsa staining; assay type: functional
How it was run: (§2)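 Female Swiss outbred ICR mice, 15–20 g, given 1 X 10^6 P. berghei NK-65 infected red cells from donor mice in plasma at day 0 (modified Thompson's test). Patent infection confirmed by tail blood smear on day 3. Oral single daily doses in 0.5% HEC on days 3, 4, 5. Vehicle controls. Survival recorded daily to day 30. Parasitemia from Giemsa thin films on days 3, 6, 13, 20, 27, counting ≥1000 cells.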

[19] = tested on: hERG; assay: Therapeutic index, ratio of IC50 for human ERG to EC50 for Plasmodium falciparum K1; conditions: read-out: Ratio IC50/EC50
[20] = tested on: Mus musculus; assay: Cmax in CD1 mouse at 500 mg/kg, po; assay type: ADME, organism-based; set-up: dose 500 mg/kg, route oral; conditions: in vivo; how it was run: as §1
[21] = tested on: Mus musculus; assay: Tmax in CD1 mouse at 500 mg/kg, po; assay type: ADME, organism-based; set-up: dose 500 mg/kg, route oral; conditions: in vivo; how it was run: as §1
[22] = tested on: Mus musculus; assay: AUC (0 to infinity) in CD1 mouse at 20 mg/kg, po; assay type: ADME, organism-based, Plasma; set-up: time infinity, dose 20 mg/kg, route oral; conditions: in vivo; how it was run: as §1
[23] = tested on: Mus musculus; assay: AUC (0 to infinity) in CD1 mouse at 500 mg/kg, po; assay type: ADME, organism-based, Plasma; set-up: time infinity, dose 500 mg/kg, route oral; conditions: in vivo; how it was run: as §1
[24] = (§3) Apparent volume of distribution during terminal phase in CD1 mouse at 20 mg/kg, po; assay type: ADME, organism-based; set-up: dose 20 mg/kg, route oral; conditions: CD1, mouse, in vivo, read-out: Vz/F; how it was run: as §1
[25] = tested on: Mus musculus; assay: (§4) Apparent volume of distribution during terminal phase in CD1 mouse at 500 mg/kg, po; assay type: ADME, organism-based; set-up: dose 500 mg/kg, route oral; conditions: mouse, in vivo; how it was run: as §1
[26] = tested on: Plasmodium berghei; assay: Antimalarial activity against Plasmodium berghei NK-65 infected in ICR mouse assessed as parasitemia level at 100 mg/kg, po administered day 3, 4 and 5 post infection measured up to day 30 by Geimsa staining; assay type: functional; how it was run: as §2
[27] = tested on: Plasmodium berghei; assay: Antimalarial activity against Plasmodium berghei NK-65 infected in ICR mouse assessed as survival rate at 100 mg/kg, po administered day 3, 4 and 5 post infection; assay type: functional; how it was run: as §2
[28] = tested on: Plasmodium berghei; assay: Antimalarial activity against Plasmodium berghei NK-65 infected in ICR mouse assessed as survival rate at 200 mg/kg, po administered day 3, 4 and 5 post infection; assay type: functional; how it was run: as §2
[29] = target: T2, CYP2D6 (Homo sapiens, UniProt P10635); assay: Inhibition of CYP2D6 in human liver microsomes at 1 uM after 20 mins by LC-MS/MS analysis relative to control; values are per cent of control
[30] = target: T2, CYP2D6; assay: Inhibition of CYP2D6 in human liver microsomes at 10 uM after 20 mins by LC-MS/MS analysis relative to control; values are per cent of control
[31] = Intrinsic clearance in human liver microsomes at 2 mM; assay type: ADME, Microsome; conditions: read-out: CLH
[32] = tested on: Plasmodium berghei; assay: Antimalarial activity against Plasmodium berghei NK-65 infected in ICR mouse assessed as parasitemia level at 100 mg/kg, po administered day 3, 4 and 5 post infection measured on day 6 by Geimsa staining; assay type: functional; how it was run: as §2
[33] = tested on: Mus musculus; assay: as §3; assay type: ADME, organism-based; set-up: dose 20 mg/kg, route oral; conditions: mouse, in vivo; how it was run: as §1
[34] = as §4; assay type: ADME, organism-based; set-up: dose 500 mg/kg, route oral; conditions: CD1, mouse, in vivo, read-out: Vz/F; how it was run: as §1
[35] = tested on: Plasmodium berghei; assay: Antimalarial activity against Plasmodium berghei NK-65 infected in ICR mouse assessed as parasitemia level at 200 mg/kg, po administered day 3, 4 and 5 post infection measured on day 6 by Geimsa staining; assay type: functional; how it was run: as §2
[36] = tested on: Plasmodium berghei; assay: Antimalarial activity against Plasmodium berghei NK-65 infected in ICR mouse assessed as parasitemia level at 200 mg/kg, po administered day 3, 4 and 5 post infection measured on day 13 by Geimsa staining; assay type: functional; how it was run: as §2
[37] = tested on: Plasmodium berghei; assay: Antimalarial activity against Plasmodium berghei NK-65 infected in ICR mouse assessed as parasitemia level at 200 mg/kg, po administered day 3, 4 and 5 post infection measured on day 20 by Geimsa staining; assay type: functional; how it was run: as §2
[38] = tested on: Plasmodium berghei; assay: Antimalarial activity against Plasmodium berghei NK-65 infected in ICR mouse assessed as survival rate at 50 mg/kg, po administered day 3, 4 and 5 post infection; assay type: functional; how it was run: as §2

T2 sequence (P10635 whole entry): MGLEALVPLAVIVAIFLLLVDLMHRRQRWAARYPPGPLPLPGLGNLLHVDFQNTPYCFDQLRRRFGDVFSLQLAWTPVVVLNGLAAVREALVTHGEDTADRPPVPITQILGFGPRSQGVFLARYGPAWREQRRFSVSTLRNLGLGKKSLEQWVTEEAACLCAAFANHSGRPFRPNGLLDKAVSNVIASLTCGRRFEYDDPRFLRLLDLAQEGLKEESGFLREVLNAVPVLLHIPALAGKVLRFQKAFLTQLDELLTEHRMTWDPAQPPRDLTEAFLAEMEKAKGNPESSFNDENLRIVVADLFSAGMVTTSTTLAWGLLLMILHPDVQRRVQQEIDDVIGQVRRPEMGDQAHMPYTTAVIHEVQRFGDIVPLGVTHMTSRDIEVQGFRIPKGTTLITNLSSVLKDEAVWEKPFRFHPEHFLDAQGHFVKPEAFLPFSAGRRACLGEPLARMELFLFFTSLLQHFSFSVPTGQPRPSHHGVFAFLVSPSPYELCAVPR
Sequence of Voltage-gated inwardly rectifying potassium channel KCNH2 (Q12809 whole entry): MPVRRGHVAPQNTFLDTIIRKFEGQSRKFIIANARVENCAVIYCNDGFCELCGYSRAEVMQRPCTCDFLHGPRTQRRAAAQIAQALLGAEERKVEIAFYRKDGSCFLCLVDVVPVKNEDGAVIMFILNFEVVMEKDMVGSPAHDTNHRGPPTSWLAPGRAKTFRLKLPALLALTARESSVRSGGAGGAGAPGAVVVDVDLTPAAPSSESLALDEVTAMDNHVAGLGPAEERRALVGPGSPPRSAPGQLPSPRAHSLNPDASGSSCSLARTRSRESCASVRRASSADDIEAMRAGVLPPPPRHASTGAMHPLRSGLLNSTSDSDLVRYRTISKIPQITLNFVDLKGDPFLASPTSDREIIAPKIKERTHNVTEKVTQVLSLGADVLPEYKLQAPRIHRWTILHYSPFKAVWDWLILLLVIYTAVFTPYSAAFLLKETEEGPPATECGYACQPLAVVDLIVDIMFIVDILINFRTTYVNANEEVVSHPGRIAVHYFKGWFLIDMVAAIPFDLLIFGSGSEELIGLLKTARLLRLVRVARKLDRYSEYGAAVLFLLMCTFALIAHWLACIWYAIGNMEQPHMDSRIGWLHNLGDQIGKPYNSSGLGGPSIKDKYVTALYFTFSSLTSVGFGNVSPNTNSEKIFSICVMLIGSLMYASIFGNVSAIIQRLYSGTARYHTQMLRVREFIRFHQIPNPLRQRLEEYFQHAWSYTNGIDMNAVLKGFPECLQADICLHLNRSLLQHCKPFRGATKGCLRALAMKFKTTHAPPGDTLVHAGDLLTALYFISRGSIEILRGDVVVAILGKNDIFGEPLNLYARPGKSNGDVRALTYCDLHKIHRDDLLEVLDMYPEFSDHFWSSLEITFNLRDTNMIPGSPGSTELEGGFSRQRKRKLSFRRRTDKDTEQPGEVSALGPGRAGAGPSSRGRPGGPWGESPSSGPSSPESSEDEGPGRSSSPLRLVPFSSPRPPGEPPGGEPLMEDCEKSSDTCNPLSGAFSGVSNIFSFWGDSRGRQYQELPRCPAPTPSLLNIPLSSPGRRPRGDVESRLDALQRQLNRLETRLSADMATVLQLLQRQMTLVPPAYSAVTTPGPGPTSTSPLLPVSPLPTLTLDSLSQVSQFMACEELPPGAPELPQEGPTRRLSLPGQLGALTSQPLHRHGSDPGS

Compound	EC90 [1] [nM]	EC90 [2] [nM]	IC50 [3] [nM]	permeability [4] [×10⁻⁶ cm/s]	solubility at 18 h, 10000 µM [5] [µM]	Cmax [7] [nM]	Cmax [8] [nM]	Tmax [9] [h]	Tmax [10] [h]	AUC [11] [µM·h]	Vd/F [12] [L/kg]	Activity [13]	Activity [14]	Activity [15]	Activity [16]	Cmax [20] [nM]	Tmax [21] [h]	AUC [22] [µM·h]	% activity remaining at 20 min, 1 µM [29] [%]	% activity remaining at 20 min, 10 µM [30] [%]	also measured
O=C(CCc1ccccc1)c1cc(F)ccc1OCC(O)CN1CCN(C(c2ccccc2)c2ccccc2)CC1 (stereo not drawn)	660	310	> 5000	0.8	0.2 (≈ 0.111 µg/mL)	98.7	908	1	1	6.17	276	Non-toxic	Non-toxic	Non-toxic	Non-toxic	–	–	–	–	–	CLint scaled [6]: 34 mL/min/kg
O=C(CCc1ccccc1)c1ccccc1OCC(O)CN1CCN(C(c2ccccc2)c2ccccc2)CC1 (stereo not drawn)	90	100	–	2.3	0.1 (≈ 0.0535 µg/mL)	73.7	667	1	0.5	3.1	603	Non-toxic	Non-toxic	Non-toxic	Non-toxic	598	1	0.249	76	59	IC50 [17]: 2600 nM; Activity [18]: 55.3%; selectivity ratio [19]: 26; CLint scaled [6]: 70 mL/min/kg; AUC [23]: 3.37 µM·h; Vd/F [24]: 318 L/kg; Vz/F [25]: 2020 L/kg; Activity [26]: 53.6%; MST [27]: 7 days; MST [28]: 7 days
Cc1ccc(N2CCN(CC(O)COc3ccccc3C(=O)CCc3ccccc3)CC2)cc1 (stereo not drawn)	1300	640	> 5000	–	2.2 (≈ 1.01 µg/mL)	302	866	8	0.5	6.49	272	Non-toxic	Non-toxic	Non-toxic	Non-toxic	–	–	–	92	71	IC50 [17]: 4310 nM; permeability ([4]; BLD = below limit of detection): BLD; CLint scaled [31]: 38 mL/min/kg
O=C(CCc1ccccc1)c1ccccc1OCC(O)CN1CCC(c2ccccc2)CC1 (stereo not drawn)	750	240	> 5000	490	7.3 (≈ 3.24 µg/mL)	69.6	1620	0.3	0.5	6.8	278	Non-toxic	Non-toxic	Non-toxic	Non-toxic	1750	0.5	0.224	78	31	Activity [32]: 33.3%; AUC [23]: 15.3 µM·h; Vz/F [33]: 1093.3 L/kg; Vd/F [34]: 623 L/kg; Activity [35]: 44.5%; Activity [36]: 28.4%; Activity [37]: 50.4%; MST [27]: 9 days
CCN(CC)CCCC(C)Nc1ccnc2cc(Cl)ccc12 (stereo not drawn) [CHLOROQUINE]	–	–	–	–	–	–	–	–	–	–	–	–	–	–	–	–	–	–	–	–	MST [27]: 22 days; MST [38]: 17 days
O=C(CCc1ccccc1)c1cc(F)ccc1OCC(O)CN1CCC(c2ccccc2)CC1 (stereo not drawn)	2200	420	–	–	0.2 (≈ 0.0923 µg/mL)	434	481	1	1	3.75	982	Non-toxic	Non-toxic	Non-toxic	Non-toxic	–	–	1.6	73	34	EC50 [1]: 1330 nM; EC50 [2]: 260 nM; permeability ([4]; BLD = below limit of detection): BLD; Vd/F [24]: 224 L/kg
O=C(CCc1ccc(F)cc1)c1ccccc1OCC(O)CN1CCN(C(c2ccccc2)c2ccccc2)CC1 (stereo not drawn)	450	210	–	–	0.6 (≈ 0.332 µg/mL)	92.4	1140	0.5	1	5.67	288	Non-toxic	Non-toxic	Non-toxic	Non-toxic	861	0.5	0.298	83	76	EC50 [1]: 160 nM; EC50 [2]: 100 nM; permeability ([4]; BLD = below limit of detection): BLD; AUC [23]: 4.08 µM·h; Vd/F [24]: 370 L/kg; Vz/F [25]: 1758 L/kg
